Legend:
[1] = test system: HIV LTR in J89 cells; assay: LTR-driven GFP expression in J89 cells by flow cytometry; format: cell-based; details: overnight incubation with HDACi
Summary of the method: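 Latently infected Jurkat line carrying EGFP as a reporter of Tat-driven HIV LTR expression, grown in RPMI 1640 with 10% FBS at 37°C, 5% CO2. Cells were PBS-washed, exposed overnight to inhibitor, then fixed in PBS with 2% paraformaldehyde. Live cells were gated, with two-parameter analysis to separate GFP from background. From 10 000 events, %GFP+ was reported as mean ± SE of three independent experiments.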

[2] = test system: J89 cells; assay: MTT cytotoxicity/proliferation assay in J89 cells; format: cell-based; details: 24 h, at concentrations used to induce LTR expression
Summary of the method: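 Cells were washed in PBS and incubated 24 h across a range of inhibitor concentrations, then assayed with an MTT proliferation kit. Percent proliferating cells was calculated relative to cells in drug-free medium. Run in triplicate.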

[3] = test system: latent HIV in resting CD4+ T cells; format: cell-based, HIV-1; details: resting CD4+ T cells of aviremic patients on ART, 24 h exposure, compared to PHA
Summary of the method: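 Resting CD4+ T cells came from leukapheresis by negative selection, from patients with plasma RNA <50 copies/ml. Cells were plated at 2.5, 0.5 or 0.1 million per well and exposed to drug for 24 h. PHA comparator: 1 µg/ml PHA-L, five-fold irradiated allogeneic PBMCs and 20 U/ml IL-2. Cells were then washed and co-cultured with CD8-depleted PBMC. p24 ELISA was read on days 15 and 19, and IUPM derived by maximum likelihood.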

[4] = test system: latent HIV in resting CD4+ T cells; details: cited from earlier work
[5] = test system: HDACs; details: HDAC isoforms inhibited; cited from earlier work

With `CCCC(CCC)C(=O)O` [VPA, valproic acid] the “LTR activation (LTR-driven GFP expression)” value [1] was “effectively induced LTR expression”, the “cell proliferation (MTT)” value [2] was “did not perturb cell proliferation” and the “induction of virus outgrowth (recovery of replication-competent HIV)” value [3] was “effective at inducing virus”. For the same compound, the “viral outgrowth from resting CD4+ T cells of aviremic HIV-infected individuals on ART” value [4] was “induce viral outgrowth”.
With `CCC(=O)CCCCC[C@@H]1NC(=O)[C@H]2CCCCN2C(=O)[C@H]([C@@H](C)CC)NC(=O)[C@H](Cc2cn(OC)c3ccccc23)NC1=O` [Apicidin, apicidin] the “LTR activation (LTR-driven GFP expression)” value [1] was “induced LTR activation”, the “cell proliferation (MTT)” value [2] was “slightly antiproliferative” and the “induction of virus outgrowth (recovery of replication-competent HIV)” value [3] was “suboptimal”. For the same compound, the Selectivity [5] was “HDAC1, 2, 3”.
In the case of `O=C(CCCCCCC(=O)Nc1ccccc1)NO` [SAHA, suberoylanilide hydroxamic acid], the “viral outgrowth from resting CD4+ T cells of aviremic HIV-infected individuals on ART” value [4] is given as “induce viral outgrowth”.
